The values below come from ChEMBL document CHEMBL2062449, “Eco-friendly synthesis and biological evaluation of substituted pyrano[2,3-c]pyrazoles” (Bioorg Med Chem Lett, 2012).

In brackets after ≈: the same amount, converted by molar mass.

Assay [1] deals with Staphylococcus aureus. Kind of assay: Antibacterial activity against Staphylococcus aureus at […] after 24 hrs by agar diffusion method. Type of assay: functional. Summed up: (§1)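 Single-concentration antibacterial screen at 100 μg/50 μL per test against the standard bacterial strains.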
Assay [2] relates to Pseudomonas aeruginosa. Kind of assay: Antibacterial activity against Pseudomonas aeruginosa at 100 ug/[…] after 24 hrs by agar diffusion method. The class given is functional. In outline: as §1
For assay [3], the system named is Escherichia coli. Kind of assay: Antibacterial activity against Escherichia coli at […] after 24 hrs by agar diffusion method. Type of assay: functional. Summed up: as §1
The test system of assay [4] is Bacillus subtilis. Kind of assay: Antibacterial activity against Bacillus subtilis at […] after 24 hrs by agar diffusion method. The class given is functional. In outline:
as §1

Assay [5] has as its system MCF7. Kind of assay: Cytotoxicity against estrogen receptor-positive human MCF7 cells assessed as inhibition of cell proliferation after 24 hrs by MTT assay. The class given is functional, cell-based. The conditions noted are these: Homo sapiens, MCF7, 24 h; read-out: IC50. In outline:
(§2)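 MTT assay on MCF-7 human breast cancer cells, Taxol as reference; percentage inhibition of cell proliferation read at graded concentrations from 0.1 to 50 μg/mL (typically five or six levels per compound); IC50 in μg/mL derived from the inhibition series.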

In assay [6] the test system is MCF7. Nature of the assay: Cytotoxicity against estrogen receptor-positive human MCF7 cells assessed as inhibition of cell proliferation at 1 ug/ml after 24 hrs by MTT assay. Type of assay: functional. The conditions noted are these: MCF7, 24 h. Summed up:
as §2

Assay [7] concerns MCF7. Kind of assay: Cytotoxicity against estrogen receptor-positive human MCF7 cells assessed as inhibition of cell proliferation at 10 ug/ml after 24 hrs by MTT assay. As to conditions: MCF7, 24 h. The class given is functional. In outline: as §2
Assay [8] concerns MCF7. Nature of the assay: Cytotoxicity against estrogen receptor-positive human MCF7 cells assessed as inhibition of cell proliferation at 50 ug/ml after 24 hrs by MTT assay. Type of assay: functional. As to conditions: MCF7, 24 h. Summed up: as §2
Assay [9] deals with MCF7. Kind of assay: Cytotoxicity against estrogen receptor-positive human MCF7 cells assessed as inhibition of cell proliferation at 25 ug/ml after 24 hrs by MTT assay. Type of assay: functional. As to conditions: MCF7, 24 h. In outline:
as §2

In assay [10] the test system is MCF7. Nature of the assay: Cytotoxicity against estrogen receptor-positive human MCF7 cells assessed as inhibition of cell proliferation at 5 ug/ml after 24 hrs by MTT assay. The class given is functional. As to conditions: MCF7, 24 h. In outline: as §2
Assay [11] deals with Rattus norvegicus. Nature of the assay: Antiinflammatory activity in Wistar rat assessed as protection against carrageenan-induced paw edema at 100 mg/kg, po administered 1 hr before carrageenan challenge measured after 4 hrs. Type of assay: functional.
The test system of assay [12] is Rattus norvegicus. Nature of the assay: Antiinflammatory activity in Wistar rat assessed as protection against carrageenan-induced paw edema at 100 mg/kg, po administered 1 hr before carrageenan challenge measured after 30 mins. The class given is functional.
Assay [13] has as its system Rattus norvegicus. Kind of assay: Antiinflammatory activity in Wistar rat assessed as protection against carrageenan-induced paw edema at 100 mg/kg, po administered 1 hr before carrageenan challenge measured after 3 hrs. Type of assay: functional.
Assay [14] concerns Rattus norvegicus. Nature of the assay: Antiinflammatory activity in Wistar rat assessed as protection against carrageenan-induced paw edema at 100 mg/kg, po administered 1 hr before carrageenan challenge measured after 2 hrs. The class given is functional.
Assay [15] deals with Rattus norvegicus. Nature of the assay: Antiinflammatory activity in Wistar rat assessed as protection against carrageenan-induced paw edema at 100 mg/kg, po administered 1 hr before carrageenan challenge measured after 1 hr. Type of assay: functional.
The test system of assay [16] is Staphylococcus aureus. Nature of the assay: Antibacterial activity against Staphylococcus aureus after 18 to 24 hrs by broth microdilution method. Type of assay: functional.
Assay [17] concerns Pseudomonas aeruginosa. Nature of the assay: Antibacterial activity against Pseudomonas aeruginosa after 18 to 24 hrs by broth microdilution method. Type of assay: functional.
For assay [18], the system named is Bacillus subtilis. Nature of the assay: Antibacterial activity against Bacillus subtilis after 18 to 24 hrs by broth microdilution method. Type of assay: functional.
Assay [19] concerns Escherichia coli. Kind of assay: Antibacterial activity against Escherichia coli after 18 to 24 hrs by broth microdilution method. Type of assay: functional.

As to `Cc1nn(-c2ccccc2)c2c1C(c1ccc([N+](=O)[O-])cc1)C(C#N)=C(N)O2` (stereo not drawn), the “inhibition zone (IZ)” value with Staphylococcus aureus [1] was found to be 8 mm; in the assay with Pseudomonas aeruginosa [2], 8 mm; with Escherichia coli [3], 15 mm; in the assay with Bacillus subtilis [4], 7 mm. Besides, the IC50 in the assay with MCF7 [5] is 15.1 µg/mL (≈ 40.6 µM). The inhibition at 1 µg/mL in the assay with MCF7 [6] was found to be 2.04%. Besides, the inhibition at 10 µg/mL in the assay on MCF7 [7] stood at 30.8%. In addition, the inhibition at 50 µg/mL in the assay with MCF7 [8] was found to be 96.4%. The inhibition at 25 µg/mL in the assay on MCF7 [9] amounted to 85.5%. Moreover, the inhibition at 5 µg/mL with MCF7 [10] stood at 12.5%.
Turning to `Cc1nn(-c2ccccc2)c2c1C(c1ccccc1)C(C#N)=C(N)O2` (stereo not drawn), the Activity with Rattus norvegicus [11] is 48.3%; with Rattus norvegicus [12], 11.7%; in the assay on Rattus norvegicus [13], 53.7%; in the assay on Rattus norvegicus [14], 42.4%; in the assay on Rattus norvegicus [15], 27.7%. The “inhibition zone (IZ)” value in the assay on Staphylococcus aureus [1] is 6 mm; with Pseudomonas aeruginosa [2], 9 mm; with Escherichia coli [3], 14 mm; in the assay with Bacillus subtilis [4] it was 8 mm. For the same compound, the IC50 in the assay with MCF7 [5] was found to be 25.8 µg/mL (≈ 78.5 µM). Besides, the inhibition at 1 µg/mL in the assay on MCF7 [6] amounted to 1.67%. Also, the inhibition at 10 µg/mL in the assay on MCF7 [7] was 26.9%. Further, in the assay with MCF7 [8], the inhibition at 50 µg/mL worked out at 84.1%. Further, in the assay on MCF7 [9], the inhibition at 25 µg/mL turned out to be 55.5%. The inhibition at 5 µg/mL in the assay with MCF7 [10] came to 22.4%.
`Cc1ccc(C2C(C#N)=C(N)Oc3[nH]nc(C)c32)cc1` (stereo not drawn): the “inhibition zone (IZ)” value in the assay on Staphylococcus aureus [1] is recorded as 10 mm; with Pseudomonas aeruginosa [2] it was 15 mm; in the assay on Bacillus subtilis [4] it was 10 mm.
As for `COc1ccc(C2C(C#N)=C(N)Oc3c2c(C)nn3-c2ccccc2)cc1` (stereo not drawn), the Activity with Rattus norvegicus [11] is given as 45%; in the assay on Rattus norvegicus [12] it was 11.7%; with Rattus norvegicus [13] it was 52.6%; in the assay on Rattus norvegicus [14], 39.7%; in the assay with Rattus norvegicus [15] it was 25%. In addition, the “inhibition zone (IZ)” value came out at 5 mm with Staphylococcus aureus [1], 6 mm in the assay with Pseudomonas aeruginosa [2], 10 mm in the assay with Escherichia coli [3] and 4 mm in the assay with Bacillus subtilis [4]. Besides, the inhibition at 1 µg/mL in the assay with MCF7 [6] came to 0.76%. The inhibition at 10 µg/mL in the assay on MCF7 [7] turned out to be 8.99%. Further, the inhibition at 50 µg/mL in the assay with MCF7 [8] was determined as 30%. Further, the inhibition at 25 µg/mL in the assay with MCF7 [9] is 11.6%. In addition, in the assay with MCF7 [10], the inhibition at 5 µg/mL was 4.19%.
Regarding `Cc1[nH]nc2c1C(c1ccc(O)cc1)C(C#N)=C(N)O2` (stereo not drawn), the figures for the “inhibition zone (IZ)” value in the assay on Staphylococcus aureus [1], in the assay with Pseudomonas aeruginosa [2] and with Escherichia coli [3] were 13 mm, 15 mm and 15 mm, respectively.
Take `Cc1[nH]nc2c1C(c1c(F)c(F)c(F)c(F)c1F)C(C#N)=C(N)O2` (stereo not drawn): the “inhibition zone (IZ)” value in the assay with Staphylococcus aureus [1] is 18 mm; in the assay on Pseudomonas aeruginosa [2], 15 mm; with Escherichia coli [3], 14 mm; in the assay with Bacillus subtilis [4] it was 15 mm. The MIC turned out to be 3.12 µg/mL (≈ 9.13 µM) against Staphylococcus aureus [16], 1.56 µg/mL (≈ 4.56 µM) against Pseudomonas aeruginosa [17], 3.12 µg/mL (≈ 9.13 µM) against Bacillus subtilis [18] and 1.56 µg/mL (≈ 4.56 µM) against Escherichia coli [19]. The IC50 in the assay on MCF7 [5] was 45.5 µg/mL (≈ 133 µM). In addition, the inhibition at 1 µg/mL in the assay with MCF7 [6] worked out at 1.1%. The inhibition at 10 µg/mL in the assay on MCF7 [7] is 16.2%. Besides, the inhibition at 50 µg/mL in the assay on MCF7 [8] is 65.6%. Moreover, in the assay with MCF7 [9], the inhibition at 25 µg/mL turned out to be 45.1%. For the same compound, the inhibition at 5 µg/mL with MCF7 [10] was found to be 6.96%.
Take `Cc1[nH]nc2c1C(c1cccnc1)C(C#N)=C(N)O2` (stereo not drawn): the IC50 with MCF7 [5] worked out at 35.4 µg/mL (≈ 140 µM). In the assay with MCF7 [6], the inhibition at 1 µg/mL was 0.41%. The inhibition at 10 µg/mL in the assay with MCF7 [7] was determined as 16.3%. For the same compound, the inhibition at 50 µg/mL in the assay on MCF7 [8] was determined as 75%. Further, in the assay with MCF7 [9], the inhibition at 25 µg/mL was 25.2%. For the same compound, the inhibition at 5 µg/mL in the assay with MCF7 [10] is 10.1%.
For `Cc1[nH]nc2c1C(c1cccc(Oc3nc(Cl)c(Cl)cc3Cl)c1)C(C#N)=C(N)O2` (stereo not drawn), the Activity in the assay with Rattus norvegicus [11] was found to be 53.8%; in the assay on Rattus norvegicus [12] it was 23.5%; in the assay with Rattus norvegicus [13] it was 70.9%; in the assay on Rattus norvegicus [14] it was 64.3%; with Rattus norvegicus [15], 47.2%. In addition, the “inhibition zone (IZ)” value in the assay with Staphylococcus aureus [1] was found to be 16 mm; in the assay with Pseudomonas aeruginosa [2] it was 15 mm; in the assay with Escherichia coli [3] it was 23 mm; with Bacillus subtilis [4], 21 mm. For the same compound, the MIC came out at 6.25 µg/mL (≈ 13.9 µM) against Staphylococcus aureus [16], 6.25 µg/mL (≈ 13.9 µM) against Pseudomonas aeruginosa [17], 6.25 µg/mL (≈ 13.9 µM) with Bacillus subtilis [18] and 3.12 µg/mL (≈ 6.96 µM) with Escherichia coli [19]. The IC50 in the assay with MCF7 [5] was 42.8 µg/mL (≈ 95.5 µM). The inhibition at 1 µg/mL in the assay with MCF7 [6] came out at 0.41%. In addition, the inhibition at 10 µg/mL in the assay on MCF7 [7] stood at 34.6%. In addition, the inhibition at 50 µg/mL with MCF7 [8] stood at 50.1%. In addition, the inhibition at 25 µg/mL in the assay on MCF7 [9] was found to be 42.4%. For the same compound, in the assay with MCF7 [10], the inhibition at 5 µg/mL came out at 16.3%.
Regarding `Cc1[nH]nc2c1C1(C(=O)Nc3ccccc31)C(C#N)=C(N)O2` (stereo not drawn), the Activity in the assay with Rattus norvegicus [11] is listed as 51.6%; with Rattus norvegicus [12], 23.5%; in the assay on Rattus norvegicus [13] it was 69.8%; in the assay on Rattus norvegicus [14], 54.7%; with Rattus norvegicus [15] it was 36.1%. For the same compound, the “inhibition zone (IZ)” value was 13 mm with Staphylococcus aureus [1], 10 mm with Pseudomonas aeruginosa [2], 12 mm with Escherichia coli [3] and 11 mm in the assay with Bacillus subtilis [4]. For the same compound, the inhibition at 1 µg/mL in the assay on MCF7 [6] is -1.26%. The inhibition at 10 µg/mL with MCF7 [7] was 0.51%. For the same compound, the inhibition at 50 µg/mL with MCF7 [8] is -4.93%. The inhibition at 25 µg/mL in the assay with MCF7 [9] is -5.9%. In addition, the inhibition at 5 µg/mL in the assay with MCF7 [10] was -3.16%.
